Test results taken from publication PMC11406440 (Food and chemical toxicology : an international journal …, 2024).

System: spleen cells
Experiment: Spleen immune phenotyping by flow cytometry
Assay type: in vivo, B6C3F1 mice
Settings: 28 days; for Spleen B-cells frequency / Spleen B-cells number / Spleen CD4+ frequency / Spleen CD4+ number / Spleen CD8+ frequency / Spleen CD8+ number / Spleen CD11b + Ly6C+ frequency / Spleen CD11b + Ly6C+ number / Spleen CD11b + Ly6C- frequency / Spleen CD11b + Ly6C- number / Spleen CD11b+ frequency / Spleen CD11b+ number / Spleen CD86 B-cells / Spleen CD86 DCs / Spleen Cellularity / Spleen Dendritic Cells frequency / Spleen Dendritic Cells number / Spleen MHCII B-cells / Spleen MHCII DCs / Spleen NK frequency / Spleen NK number / Spleen Neutrophils frequency / Spleen Neutrophils number: mean ± SE
Method in brief: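 Female B6C3F1 mice (5/group) received 25 μl/ear of acetone vehicle or 1.25, 2.5 or 5% w/v test compound on the dorsal surface of each ear, once daily for 28 days. They were euthanized about 24 h later. Single-cell suspensions were made from both auricular dLNs, half a spleen or one ear pinna. Cells were Fc-blocked (anti-CD16/32), stained with surface antibody cocktails and acquired on an LSR II, with FMO gating controls.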

O=S(=O)(O)C(F)(F)C(F)(F)C(F)(F)C(F)(F)C(F)(F)C(F)(F)F [PFHxS, Perfluorohexane sulfonic acid]
Spleen B-cells frequency (1.25% PFHxS): 31.48 ± 0.59%
Spleen B-cells number (1.25% PFHxS): 2.50 ± 0.38 x 10^7
Spleen CD4+ frequency (1.25% PFHxS): 24.60 ± 0.70%
Spleen CD4+ number (1.25% PFHxS): 1.95 ± 0.30 x 10^7
Spleen CD8+ frequency (1.25% PFHxS): 15.12 ± 0.73%
Spleen CD8+ number (1.25% PFHxS): 11.70 ± 1.45 x 10^6
Spleen CD11b + Ly6C+ frequency (1.25% PFHxS): 1.11 ± 0.09%
Spleen CD11b + Ly6C+ number (1.25% PFHxS): 9.05 ± 1.59 x 10^5
Spleen CD11b + Ly6C- frequency (1.25% PFHxS): 2.63 ± 0.16 %
Spleen CD11b + Ly6C- number (1.25% PFHxS): 21.00 ± 3.46 x 10^5
Spleen CD11b+ frequency (1.25% PFHxS): 3.90 ± 0.21%
Spleen CD11b+ number (1.25% PFHxS): 3.13 ± 0.51 x 10^6
Spleen CD86 B-cells (1.25% PFHxS): 341.20 ± 16.00 MFI
Spleen CD86 DCs (1.25% PFHxS): 1733.80 ± 46.13 MFI
Spleen Cellularity (1.25% PFHxS): 7.91 ± 1.16 x 10^7
Spleen Dendritic Cells frequency (1.25% PFHxS): 3.33 ± 0.32%
Spleen Dendritic Cells number (1.25% PFHxS): 2.70 ± 0.48 x 10^6
Spleen MHCII B-cells (1.25% PFHxS): 1334.60 ± 89.70 MFI
Spleen MHCII DCs (1.25% PFHxS): 4141.40 ± 112.06 MFI
Spleen NK frequency (1.25% PFHxS): 2.52 ± 0.17%
Spleen NK number (1.25% PFHxS): 20.00 ± 3.26 x 10^5
Spleen Neutrophils frequency (1.25% PFHxS): 1.76 ± 0.14%
Spleen Neutrophils number (1.25% PFHxS): 14.00 ± 2.38 x 10^5
Spleen eosinophils frequency and number (1.25%, 2.5%, 5% PFHxS): decrease
Spleen B-cells frequency (2.5% PFHxS): 32.48 ± 0.37%
Spleen B-cells number (2.5% PFHxS): 1.62 ± 0.19 x 10^7
Spleen CD4+ frequency (2.5% PFHxS): 26.26 ± 0.79 %
Spleen CD4+ number (2.5% PFHxS): 1.30 ± 0.13 x 10^7
Spleen CD8+ frequency (2.5% PFHxS): 16.74 ± 0.56 %
Spleen CD8+ number (2.5% PFHxS): 8.25 ± 0.73 x 10^6
Spleen CD11b + Ly6C+ frequency (2.5% PFHxS): 0.72 ± 0.11 %
Spleen CD11b + Ly6C+ number (2.5% PFHxS): 3.77 ± 0.85 x 10^5
Spleen CD11b + Ly6C- frequency (2.5% PFHxS): 2.21 ± 0.13 %
Spleen CD11b + Ly6C- number (2.5% PFHxS): 11.20 ± 1.52 x 10^5
Spleen CD11b+ frequency (2.5% PFHxS): 3.07 ± 0.21 %
Spleen CD11b+ number (2.5% PFHxS): 1.56 ± 0.24 x 10^6
Spleen CD86 B-cells (2.5% PFHxS): 280.80 ± 10.49 MFI
Spleen CD86 DCs (2.5% PFHxS): 1677.40 ± 60.65 MFI
Spleen Cellularity (2.5% PFHxS): 4.99 ± 0.55 x 10^7
Spleen Dendritic Cells frequency (2.5% PFHxS): 3.36 ± 0.48%
Spleen Dendritic Cells number (2.5% PFHxS): 1.71 ± 0.33 x 10^6
Spleen MHCII B-cells (2.5% PFHxS): 1235.60 ± 111.64 MFI
Spleen MHCII DCs (2.5% PFHxS): 4003.00 ± 145.61 MFI
Spleen NK frequency (2.5% PFHxS): 2.19 ± 0.06 %
Spleen NK number (2.5% PFHxS): 10.90 ± 1.04 x 10^5
Spleen Neutrophils frequency (2.5% PFHxS): 1.69 ± 0.21%
Spleen Neutrophils number (2.5% PFHxS): 8.87 ± 2.15 x 10^5
Spleen B-cells frequency (5% PFHxS): 30.06 ± 0.55 %
Spleen B-cells number (5% PFHxS): 1.11 ± 0.15 x 10^7
Spleen CD4+ frequency (5% PFHxS): 26.90 ± 0.70 %
Spleen CD4+ number (5% PFHxS): 0.99 ± 0.12 x 10^7
Spleen CD8+ frequency (5% PFHxS): 18.12 ± 0.59 %
Spleen CD8+ number (5% PFHxS): 6.58 ± 0.73 x 10^6
Spleen CD11b + Ly6C+ frequency (5% PFHxS): 0.68 ± 0.13 %
Spleen CD11b + Ly6C+ number (5% PFHxS): 2.52 ± 0.56 x 10^5
Spleen CD11b + Ly6C- frequency (5% PFHxS): 1.69 ± 0.13 %
Spleen CD11b + Ly6C- number (5% PFHxS): 6.28 ± 0.91 x 10^5
Spleen CD11b+ frequency (5% PFHxS): 2.49 ± 0.24 %
